In ChEMBL document CHEMBL1275429, “Pharmacodynamic characterization of ceftobiprole in experimental pneumonia caused by phenotypically diverse Staphylococcus aureus strains” (Antimicrob Agents Chemother, 2008):
Converted amounts (≈) assume the structure as drawn.

What was measured:
Staphylococcus aureus [1] = assay: Antimicrobial activity against methicillin-susceptible Staphylococcus aureus 29213 infected in BALB/cAnNCr mouse assessed as decrease in bacterial density in lungs at 1 to 25 mg/kg, sc administered as 1 to 5 times/day after 24 hrs […] relative to control; format: functional; details: route subcutaneous
How it was run: (§1)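 Female BALB/cAnNCr mice (7–9 weeks) were made neutropenic with cyclophosphamide i.p. at 250 mg/kg on day −4 and 100 mg/kg on day −1. Under isoflurane, mice received an oral inoculum in 3% mucin/saline, with nostrils blocked until aspiration. Drug (1–25 mg/kg s.c., once to five times daily, water vehicle) or sham started 6 h post-inoculation. Lungs were harvested at 24 h, homogenized and plated on blood and Columbia agar at 35°C. Mean log10 CFU/ml was compared with the 0-h untreated baseline; 5 mice per group.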

[2] = fT>MIC required for 50% inhibition of community acquired Staphylococcus aureus 146 infection in neutropenic BALB/cAnNCr mouse; format: functional
[3] = fT>MIC required for 50% inhibition of community acquired Staphylococcus aureus 147 infection in neutropenic BALB/cAnNCr mouse; format: functional
[4] = fT>MIC required for 50% inhibition of methicillin-susceptible Staphylococcus aureus 29213 infection in neutropenic BALB/cAnNCr mouse; format: functional
[5] = fT>MIC required for 80% inhibition of community acquired methicillin-resistant Staphylococcus aureus 144 infection in neutropenic BALB/cAnNCr mouse; format: functional
How it was run: (§2)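 Same neutropenic murine pneumonia model, with 24-h lung log10 CFU change (5 mice per group; 1–25 mg/kg s.c., 1–5 times daily). […] ED50, ED80 and stasis exposures were taken from a sigmoid Emax fit for each isolate.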

[6] = fT>MIC required for 80% inhibition of hospital acquired methicillin-resistant Staphylococcus aureus 56 infection in neutropenic BALB/cAnNCr mouse; format: functional; how it was run: as §2
[7] = fAUC/MIC in neutropenic BALB/cAnNCr mouse plasma infected with Staphylococcus aureus at 1 to 25 mg/kg, sc administered 1 to 5 times/day after 24 hrs by HPLC; format: functional; details: route subcutaneous
How it was run: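 Exposure indices used free plasma drug, correcting with 19% mouse protein binding supplied by the sponsor. The regimens were s.c. 1–25 mg/kg given 1–5 times daily for 24 h to neutropenic mice with S. aureus pneumonia. MICs were determined in triplicate by CLSI broth microdilution. PK came from the single-dose HPLC study.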

[8] = Elimination clearance in neutropenic BALB/cAnNCr mouse infected with Staphylococcus aureus at 25 mg/kg, sc administered as single dose after 6 hrs of infection; format: ADME, organism-based; set-up: dose 25 mg/kg, route subcutaneous; details: in vivo
How it was run: (§3)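 Neutropenic female mice (cyclophosphamide i.p. 250 mg/kg day −4, 100 mg/kg day −1) with HA-MRSA 56 pneumonia (oral inoculum, 10^7 CFU/ml in 3% mucin). Single s.c. dose in sterile water. Plasma by intracardiac puncture at 0.25–4 h, six mice per time point, stabilized with citric acid. Assayed by validated HPLC (LOQ 0.01 µg/ml). Parameters from one-compartment analysis.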

[9] = Elimination clearance in neutropenic BALB/cAnNCr mouse infected with Staphylococcus aureus at 10 mg/kg, sc administered as single dose after 6 hrs of infection; format: ADME, organism-based; set-up: dose 10 mg/kg, route subcutaneous; details: in vivo; how it was run: as §3
[10] = Elimination clearance in neutropenic BALB/cAnNCr mouse infected with Staphylococcus aureus at 1 mg/kg, sc administered as single dose after 6 hrs of infection; format: ADME, organism-based; set-up: dose 1 mg/kg, route subcutaneous; details: in vivo; how it was run: as §3
[11] = Elimination half life in neutropenic BALB/cAnNCr mouse infected with Staphylococcus aureus at 25 mg/kg, sc administered as single dose after 6 hrs of infection; format: ADME, organism-based; set-up: dose 25 mg/kg, route subcutaneous; details: in vivo; how it was run: as §3
Mus musculus [12] = assay: Volume of distribution in neutropenic BALB/cAnNCr mouse infected with Staphylococcus aureus at 25 mg/kg, sc administered as single dose after 6 hrs of infection; format: ADME, organism-based; set-up: dose 25 mg/kg, route subcutaneous; details: in vivo; how it was run: as §3
Mus musculus [13] = assay: Volume of distribution in neutropenic BALB/cAnNCr mouse infected with Staphylococcus aureus at 10 mg/kg, sc administered as single dose after 6 hrs of infection; format: ADME, organism-based; set-up: dose 10 mg/kg, route subcutaneous; details: in vivo; how it was run: as §3
[14] = AUC (0 to infinity) in neutropenic BALB/cAnNCr mouse infected with Staphylococcus aureus at 25 mg/kg, sc administered as single dose after 6 hrs of infection; format: ADME, organism-based; set-up: time infinity, dose 25 mg/kg, route subcutaneous; details: plasma; how it was run: as §3
[15] = Tmax in neutropenic BALB/cAnNCr mouse infected with Staphylococcus aureus at 1 mg/kg, sc administered as single dose after 6 hrs of infection; format: ADME, organism-based; set-up: dose 1 mg/kg, route subcutaneous; details: in vivo; how it was run: as §3
[16] = Cmax in neutropenic BALB/cAnNCr mouse infected with Staphylococcus aureus at 25 mg/kg, sc administered as single dose after 6 hrs of infection; format: ADME, organism-based; set-up: dose 25 mg/kg, route subcutaneous; details: in vivo; how it was run: as §3
[17] = Cmax in neutropenic BALB/cAnNCr mouse infected with Staphylococcus aureus at 10 mg/kg, sc administered as single dose after 6 hrs of infection; format: ADME, organism-based; set-up: dose 10 mg/kg, route subcutaneous; details: in vivo; how it was run: as §3
[18] = Cmax in neutropenic BALB/cAnNCr mouse infected with Staphylococcus aureus at 2.5 mg/kg, sc administered as single dose after 6 hrs of infection; format: ADME, organism-based; set-up: dose 2.5 mg/kg, route subcutaneous; details: in vivo
How it was run: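 Female BALB/cAnNCr mice (7-9 weeks, 15-22 g) made neutropenic with cyclophosphamide, 250 mg/kg i.p. on day -4 and 100 mg/kg i.p. on day -1. Infected by oral aspiration of HA-MRSA 56 (10^7 CFU/ml in 3% mucin/saline). Single s.c. dose in sterile water given 6 h post-challenge. Plasma (EDTA, citric acid-stabilized) taken at 0.25-4 h, six mice per time point. Assayed by validated HPLC (LOQ 0.01 µg/ml); one-compartment analysis.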

Staphylococcus aureus [19] = assay: Antimicrobial activity against hospital acquired methicillin-resistant Staphylococcus aureus 149 by broth microdilution method; format: functional
How it was run: (§4)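 Broth microdilution run in triplicate following CLSI guidelines. Isolates were stored at –80°C in double-strength skim milk and subcultured twice on Trypticase soy agar with 5% sheep blood before testing.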

Staphylococcus aureus [20] = assay: Antimicrobial activity against community acquired methicillin-resistant Staphylococcus aureus 147 by broth microdilution method; format: functional; how it was run: as §4
Staphylococcus aureus [21] = assay: Antimicrobial activity against community acquired methicillin-resistant Staphylococcus aureus 144 by broth microdilution method; format: functional; how it was run: as §4
Staphylococcus aureus [22] = assay: Antimicrobial activity against hospital acquired methicillin-resistant Staphylococcus aureus 149 infected in BALB/cAnNCr mouse assessed as decrease in bacterial density in lungs at 1 to 25 mg/kg, sc administered as 1 to 5 times/day after 24 hrs […] relative to control; format: functional; details: route subcutaneous; how it was run: as §1
Staphylococcus aureus [23] = assay: Antimicrobial activity against community acquired methicillin-resistant Staphylococcus aureus 146 infected in BALB/cAnNCr mouse assessed as decrease in bacterial density in lungs at 1 to 25 mg/kg, sc administered as 1 to 5 times/day after 24 hrs […] relative to control; format: functional; details: route subcutaneous; how it was run: as §1
Staphylococcus aureus [24] = assay: Antimicrobial activity against community acquired methicillin-resistant Staphylococcus aureus 147 infected in BALB/cAnNCr mouse assessed as decrease in bacterial density in lungs at 1 to 25 mg/kg, sc administered as 1 to 5 times/day after 24 hrs […] relative to control; format: functional; details: route subcutaneous; how it was run: as §1
[25] = fT>MIC required for stasis inhibition of Staphylococcus aureus infection in neutropenic BALB/cAnNCr mouse; format: functional
[26] = fCmax/MIC required for 50% inhibition of Staphylococcus aureus infection in neutropenic BALB/cAnNCr mouse; format: functional
[27] = fAUC/MIC required for 80% inhibition of Staphylococcus aureus infection in neutropenic BALB/cAnNCr mouse; format: functional

For `Nc1nc(/C(=N/O)C(=O)N[C@@H]2C(=O)N3C(C(=O)O)=C(/C=C4\CCN([C@@H]5CCNC5)C4=O)CS[C@H]23)ns1` [CEFTOBIPROLE], the log10cfu (Staphylococcus aureus [1]) was 3.9, the “fT>MIC” value [2] was 5.5% and the “fT>MIC” value [3] was 17.1%. The “fT>MIC” value [4] was 14.8%, the “fT>MIC” value [5] was 14.3% and the “fT>MIC” value [6] was 15.5%. For the same molecule, the fAUC/MIC [7] was 2, the CL/F [8] was 11.8 mL/min/kg and the CL/F [9] was 10.5 mL/min/kg. The CL/F [10] was 9 mL/min/kg, the half-life [11] was 24 min and the Vd (Mus musculus [12]) was 0.41 L/kg. The Vd (Mus musculus [13]) was 0.38 L/kg, the AUC(0-inf) [14] was 35200 ng·h/mL and the Tmax [15] was 28.8 min. For the same molecule, the Cmax [16] was 38600 ng/mL, the Cmax [17] was 19800 ng/mL and the Cmax [18] was 2910 ng/mL. It also gave an MIC (Staphylococcus aureus [19]) of 1 µg/mL (≈ 1.87 µM), an MIC (Staphylococcus aureus [20]) of 1 µg/mL (≈ 1.87 µM) and an MIC (Staphylococcus aureus [21]) of 1 µg/mL (≈ 1.87 µM). The log10cfu (Staphylococcus aureus [22]) was 4.1, the log10cfu (Staphylococcus aureus [23]) was 3.6 and the log10cfu (Staphylococcus aureus [24]) was 3.2. For the same molecule, the “fT>MIC” value [25] was 11%, the fCmax/MIC [26] was 2 and the fAUC/MIC [27] was 3.
